Source: ChEMBL document CHEMBL4840368, “Structure-activity relationship and molecular modelling studies of quinazolinedione derivatives MMV665916 as potential antimalarial agent” (Bioorg Med Chem, 2021)
pEC50, pIC50: −log10 of the molar value.

How the values were obtained:
[1] = tested on: Plasmodium falciparum; assay: Antimalarial activity against chloroquine-resistant Plasmodium falciparum FcB1(CQR)Colombia assessed as parasite growth inhibition at 20 uM relative to control; type: functional
Procedure, shortened: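 Single-point screen at 20 μM against erythrocytic stages of chloroquine-resistant P. falciparum FcB1 (Columbia) in culture. Read-out is percent parasite growth inhibition.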

[2] = tested on: Plasmodium falciparum; assay: Antimalarial activity against chloroquine-resistant Plasmodium falciparum FcB1(CQR)Colombia assessed as parasite growth inhibition; type: functional, organism-based
Procedure, shortened: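 Erythrocytic-stage growth inhibition in culture of chloroquine-resistant P. falciparum FcB1 (Columbia). EC50 comes from a 10-point dose-response, run only for compounds above a 60% inhibition cut-off in the 20 μM single-point screen. Values are means of at least two experiments.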

[3] = Cytotoxicity against human AB943 cells; type: cell-based
[4] = Selectivity index, ratio of IC50 for human AB943 cells to IC50 for Antimalarial activity against chloroquine-resistant Plasmodium falciparum FcB1(CQR)Colombia; type: toxicity; conditions: read-out: Selectivity Index
[5] = tested on: Plasmodium falciparum; assay: Antiplasmodial activity against Plasmodium falciparum 3D7; type: functional, organism-based
[6] = tested on: Plasmodium falciparum; assay: Antiplasmodial activity against Plasmodium falciparum K1; type: functional, organism-based
[7] = tested on: Plasmodium falciparum; assay: Antiplasmodial activity against Plasmodium falciparum W2; type: functional, organism-based
[8] = tested on: Plasmodium falciparum; assay: Antiplasmodial activity against Plasmodium falciparum Dd2; type: functional, organism-based
[9] = tested on: Plasmodium falciparum; assay: Antiplasmodial activity against Plasmodium falciparum FCR3; type: functional, organism-based
[10] = tested on: Plasmodium berghei; assay: Antiplasmodial activity against Plasmodium berghei at 5 uM; type: functional
[11] = tested on: Plasmodium berghei; assay: Antiplasmodial activity against luciferase expressing Plasmodium berghei; type: functional, organism-based
[12] = target: hERG (KCNH2) (Homo sapiens, UniProt Q12809); assay: Inhibition of human ERG at 11 uM
Chain of hERG (KCNH2) (Q12809 whole entry): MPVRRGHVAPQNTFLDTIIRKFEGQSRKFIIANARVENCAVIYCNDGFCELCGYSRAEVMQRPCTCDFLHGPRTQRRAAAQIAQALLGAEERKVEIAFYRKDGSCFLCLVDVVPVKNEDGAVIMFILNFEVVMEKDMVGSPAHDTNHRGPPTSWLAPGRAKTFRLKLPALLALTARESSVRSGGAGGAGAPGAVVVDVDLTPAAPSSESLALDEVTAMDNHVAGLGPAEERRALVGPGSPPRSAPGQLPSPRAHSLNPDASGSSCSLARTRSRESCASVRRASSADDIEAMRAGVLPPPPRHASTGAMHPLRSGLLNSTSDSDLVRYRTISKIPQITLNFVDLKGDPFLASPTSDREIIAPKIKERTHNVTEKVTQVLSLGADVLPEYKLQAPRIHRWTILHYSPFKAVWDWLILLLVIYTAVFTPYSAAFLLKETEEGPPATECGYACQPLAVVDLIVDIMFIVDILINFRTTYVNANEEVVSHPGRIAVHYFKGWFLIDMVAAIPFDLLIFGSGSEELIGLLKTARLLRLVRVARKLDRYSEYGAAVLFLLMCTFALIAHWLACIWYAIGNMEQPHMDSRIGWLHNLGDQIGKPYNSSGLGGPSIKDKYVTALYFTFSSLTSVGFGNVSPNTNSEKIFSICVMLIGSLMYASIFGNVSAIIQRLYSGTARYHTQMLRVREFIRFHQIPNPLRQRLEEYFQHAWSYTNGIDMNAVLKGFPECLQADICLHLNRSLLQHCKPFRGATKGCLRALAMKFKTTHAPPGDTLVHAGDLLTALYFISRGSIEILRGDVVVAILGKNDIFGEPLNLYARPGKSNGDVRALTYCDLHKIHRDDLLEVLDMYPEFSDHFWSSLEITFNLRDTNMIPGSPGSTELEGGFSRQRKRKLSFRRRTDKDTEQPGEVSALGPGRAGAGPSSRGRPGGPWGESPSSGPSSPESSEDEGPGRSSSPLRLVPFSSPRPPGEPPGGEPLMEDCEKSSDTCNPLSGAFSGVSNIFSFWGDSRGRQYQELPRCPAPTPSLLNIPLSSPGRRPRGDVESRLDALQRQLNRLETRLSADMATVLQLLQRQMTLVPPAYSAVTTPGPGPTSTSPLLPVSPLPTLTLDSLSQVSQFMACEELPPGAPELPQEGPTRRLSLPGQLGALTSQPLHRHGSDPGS

[13] = Plasma protein binding in human; type: ADME, cell-free; conditions: read-out: PPB
[14] = Kinetic solubility of compound at pH 7.4; type: physicochemical; conditions: buffer
[15] = Cmax in mouse at 140 micromol/kg, po; type: ADME; parameters: route oral, dose 140 µmol/kg; conditions: in vivo, 140 µmol/kg
[16] = Tmax in mouse at 140 micromol/kg, po; type: ADME; conditions: in vivo, dose 140 µmol/kg
[17] = AUC (0 to 7 hrs) in mouse at 140 micromol/kg, po; type: ADME; parameters: time < 7 hr, route oral, dose 140 µmol/kg; conditions: in vivo, 140 µmol/kg
[18] = MRT (0 to 7 hrs) in mouse at 140 micromol/kg, po; type: ADME; conditions: in vivo, dose 140 µmol/kg

| Compound | inhibition at 20 µM [1] [%] | pEC50 [2] | other results |
| --- | --- | --- | --- |
| COc1ccc(CNC(=O)CCn2c(=O)[nH]c3ccccc3c2=O)c(OC)c1 | 28 |  |  |
| COc1cc(F)ccc1CNC(=O)CCn1c(=O)[nH]c2ccccc2c1=O | 74.8 | 5.30 | pIC50 [3]: < 4.00; selectivity ratio [4]: > 20 |
| COc1ccccc1CNC(=O)CCn1c(=O)[nH]c2ncccc2c1=O | 52.4 |  |  |
| COc1ccccc1CNS(=O)(=O)CCn1c(=O)[nH]c2ccccc2c1=O | 21.7 |  |  |
| CCOc1ccccc1CNC(=O)CCn1c(=O)[nH]c2ccccc2c1=O | 84.7 | 5.26 | pIC50 [3]: < 4.00; selectivity ratio [4]: > 18.2 |
| O=C(CCn1c(=O)[nH]c2ccccc2c1=O)NCc1ccccc1O | 17.1 |  |  |
| O=C(CCn1c(=O)[nH]c2ccccc2c1=O)N1CCc2ccccc2C1 | 30.6 |  |  |
| O=C(CCn1c(=O)[nH]c2ccccc2c1=O)NCc1ccccc1Cl | 56 | 4.43 |  |
| COc1ccccc1CNC(=O)CCn1c(=O)[nH]c2cc(F)c(F)cc2c1=O | 40.5 |  |  |
| O=C(CCCn1c(=O)[nH]c2ccccc2c1=O)NC1CCCC1 | 21.3 |  |  |
| Cn1nccc1CNC(=O)CCn1c(=O)[nH]c2ccccc2c1=O | 19.9 |  |  |
| COc1ccccc1Cn1cc(Cn2c(=O)[nH]c3ccccc3c2=O)nn1 | 30.5 |  |  |
| COc1ccccc1CNC(=O)CCCn1c(=O)[nH]c2ccccc2c1=O |  | 4.77 |  |
| COc1cc(F)c(F)cc1CNC(=O)CCn1c(=O)[nH]c2ccccc2c1=O | 68.3 | 4.95 |  |
| COc1ccccc1CNC(=O)CCn1c(=O)[nH]c2ccsc2c1=O |  |  | pEC50 [5]: 7.15; pEC50 [6]: 7.15; pEC50 [7]: 7.15; pEC50 [8]: 7.15; pEC50 [9]: 7.15; Activity [10]: 27%; pIC50 [11]: 7.25; inhibition at 11 µM [12]: 5%; fraction unbound [13]: > 0.05; Kinetic_solubility [14]: Soluble |
| O=C(CCn1c(=O)[nH]c2ccccc2c1=O)NC1CCCC1 | 32.9 |  |  |
| COc1ccccc1CNC(=O)CCn1c(=O)[nH]c2ccccc2c1=O |  | 6.40 | pIC50 [3]: < 4.00; selectivity ratio [4]: > 250; pEC50 [5]: 7.15; pEC50 [6]: 7.15; pEC50 [7]: 7.15; pEC50 [8]: 7.15; pEC50 [9]: 7.15; Activity [10]: 23%; pIC50 [11]: 7.36; inhibition at 11 µM [12]: 19%; fraction unbound [13]: < 0.05; Kinetic_solubility [14]: Insoluble; Cmax [15]: 21.3 nM; Tmax [16]: 0.25 h; AUC(0-t) at 7 h [17]: 0.0729 µM·h; MRT last [18]: 3.01 h |
| O=C(CCn1c(=O)[nH]c2ccccc2c1=O)NCc1nc2ccccc2[nH]1 | 38.1 |  |  |
| COc1ccccc1CN(C)C(=O)CCn1c(=O)[nH]c2ccccc2c1=O | 41.8 |  |  |
| COc1ccccc1NC(=O)CCn1c(=O)[nH]c2ccccc2c1=O | 53.1 |  |  |
| O=C(CCn1c(=O)[nH]c2ccccc2c1=O)NCc1ccccc1OC(F)(F)F | 72.5 | 5.17 | pIC50 [3]: < 4.00; selectivity ratio [4]: > 14.7 |
| COc1ccccc1CCNC(=O)CCCn1c(=O)[nH]c2ccccc2c1=O |  | 5.11 |  |
| COc1ccccc1CCNC(=O)CCn1c(=O)[nH]c2ccccc2c1=O |  | 5.00 |  |
| COc1ccccc1CNC(=O)CCn1c(=O)[nH]c2ccc(F)cc2c1=O | 65.4 | 4.70 |  |
| CC(C)CCNC(=O)CCCn1c(=O)[nH]c2ccccc2c1=O |  | < 4.60 |  |
| COc1ccccc1Cn1cc(CCn2c(=O)[nH]c3ccccc3c2=O)nn1 | 68.8 |  |  |
| COc1ccccc1CNC(=O)CCn1c(=O)[nH]c2ccc(Br)cc2c1=O | 59.8 |  |  |
| CC(C)CCNC(=O)CCn1c(=O)[nH]c2ccccc2c1=O |  | < 4.60 |  |
| O=C(CCn1c(=O)[nH]c2ccccc2c1=O)NCc1ccccc1OC(F)F | 63.8 | 4.49 |  |
